In ChEMBL document CHEMBL5705900, “PF-06463922 is a potent and selective next-generation ROS1/ALK inhibitor capable of blocking crizotinib-resistant ROS1 mutations” (Proc Natl Acad Sci U S A, 2015):
pIC50, pKi: −log10 of the molar value. Activity calls are given as the source filed them. The calls are words filed in the database; no cut-off is given here.

Key:
[1] = Inhibition of CD74-ROS1 L2026M mutant expressed in mouse BaF3 cells assessed as inhibition of phosphorylated ROS1 incubated for 1 hr by ELISA analysis; type: cell-based; details: BaF3, 1 h
BaF3 [2] = assay: Antiproliferative activity against mouse BaF3 cells harboring CD74-ROS1 L2026M mutant assessed as reduction in cell viability incubated for 72 hrs by CellTiter-Glo assay; type: functional, cell-based; details: BaF3, 72 h
Summary of the method: (§1)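 BaF3 cells engineered by pMSCV retroviral transduction (puromycin or hygromycin selection, 5 d, pooled populations) with CD74-ROS1 fusion variants. Seeded in growth medium with 10% FBS overnight at 37 °C, then serial compound dilutions for 72 h at 37 °C. CellTiter-Glo for relative cell number; IC50 by four-parameter curve fit.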

[3] = Inhibition of CD74-ROS1 G2032R mutant expressed in mouse BaF3 cells assessed as inhibition of phosphorylated ROS1 incubated for 1 hr by ELISA analysis; type: cell-based; details: BaF3, 1 h
Summary of the method: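 BaF3 cells retrovirally engineered to express CD74-ROS1 G2032R, seeded in growth medium with 0.5% serum overnight. Compounds diluted in serum-free medium, added for 1 h, then aspirated. Lysates assayed for phospho-ROS1 (Tyr2274) by sandwich ELISA; IC50 from four-parameter concentration-response curve fit.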

[4] = molecular target: T1, H-2 class II histocompatibility antigen gamma chain/Proto-oncogene tyrosine-protein kinase ROS (Mus musculus, UniProt Q78DX7); assay: Inhibition of CD74-ROS1 expressed in mouse BaF3 cells assessed as inhibition of phosphorylated ROS1 incubated for 1 hr by ELISA analysis; type: cell-based
T1 sequence (Q78DX7 whole entry): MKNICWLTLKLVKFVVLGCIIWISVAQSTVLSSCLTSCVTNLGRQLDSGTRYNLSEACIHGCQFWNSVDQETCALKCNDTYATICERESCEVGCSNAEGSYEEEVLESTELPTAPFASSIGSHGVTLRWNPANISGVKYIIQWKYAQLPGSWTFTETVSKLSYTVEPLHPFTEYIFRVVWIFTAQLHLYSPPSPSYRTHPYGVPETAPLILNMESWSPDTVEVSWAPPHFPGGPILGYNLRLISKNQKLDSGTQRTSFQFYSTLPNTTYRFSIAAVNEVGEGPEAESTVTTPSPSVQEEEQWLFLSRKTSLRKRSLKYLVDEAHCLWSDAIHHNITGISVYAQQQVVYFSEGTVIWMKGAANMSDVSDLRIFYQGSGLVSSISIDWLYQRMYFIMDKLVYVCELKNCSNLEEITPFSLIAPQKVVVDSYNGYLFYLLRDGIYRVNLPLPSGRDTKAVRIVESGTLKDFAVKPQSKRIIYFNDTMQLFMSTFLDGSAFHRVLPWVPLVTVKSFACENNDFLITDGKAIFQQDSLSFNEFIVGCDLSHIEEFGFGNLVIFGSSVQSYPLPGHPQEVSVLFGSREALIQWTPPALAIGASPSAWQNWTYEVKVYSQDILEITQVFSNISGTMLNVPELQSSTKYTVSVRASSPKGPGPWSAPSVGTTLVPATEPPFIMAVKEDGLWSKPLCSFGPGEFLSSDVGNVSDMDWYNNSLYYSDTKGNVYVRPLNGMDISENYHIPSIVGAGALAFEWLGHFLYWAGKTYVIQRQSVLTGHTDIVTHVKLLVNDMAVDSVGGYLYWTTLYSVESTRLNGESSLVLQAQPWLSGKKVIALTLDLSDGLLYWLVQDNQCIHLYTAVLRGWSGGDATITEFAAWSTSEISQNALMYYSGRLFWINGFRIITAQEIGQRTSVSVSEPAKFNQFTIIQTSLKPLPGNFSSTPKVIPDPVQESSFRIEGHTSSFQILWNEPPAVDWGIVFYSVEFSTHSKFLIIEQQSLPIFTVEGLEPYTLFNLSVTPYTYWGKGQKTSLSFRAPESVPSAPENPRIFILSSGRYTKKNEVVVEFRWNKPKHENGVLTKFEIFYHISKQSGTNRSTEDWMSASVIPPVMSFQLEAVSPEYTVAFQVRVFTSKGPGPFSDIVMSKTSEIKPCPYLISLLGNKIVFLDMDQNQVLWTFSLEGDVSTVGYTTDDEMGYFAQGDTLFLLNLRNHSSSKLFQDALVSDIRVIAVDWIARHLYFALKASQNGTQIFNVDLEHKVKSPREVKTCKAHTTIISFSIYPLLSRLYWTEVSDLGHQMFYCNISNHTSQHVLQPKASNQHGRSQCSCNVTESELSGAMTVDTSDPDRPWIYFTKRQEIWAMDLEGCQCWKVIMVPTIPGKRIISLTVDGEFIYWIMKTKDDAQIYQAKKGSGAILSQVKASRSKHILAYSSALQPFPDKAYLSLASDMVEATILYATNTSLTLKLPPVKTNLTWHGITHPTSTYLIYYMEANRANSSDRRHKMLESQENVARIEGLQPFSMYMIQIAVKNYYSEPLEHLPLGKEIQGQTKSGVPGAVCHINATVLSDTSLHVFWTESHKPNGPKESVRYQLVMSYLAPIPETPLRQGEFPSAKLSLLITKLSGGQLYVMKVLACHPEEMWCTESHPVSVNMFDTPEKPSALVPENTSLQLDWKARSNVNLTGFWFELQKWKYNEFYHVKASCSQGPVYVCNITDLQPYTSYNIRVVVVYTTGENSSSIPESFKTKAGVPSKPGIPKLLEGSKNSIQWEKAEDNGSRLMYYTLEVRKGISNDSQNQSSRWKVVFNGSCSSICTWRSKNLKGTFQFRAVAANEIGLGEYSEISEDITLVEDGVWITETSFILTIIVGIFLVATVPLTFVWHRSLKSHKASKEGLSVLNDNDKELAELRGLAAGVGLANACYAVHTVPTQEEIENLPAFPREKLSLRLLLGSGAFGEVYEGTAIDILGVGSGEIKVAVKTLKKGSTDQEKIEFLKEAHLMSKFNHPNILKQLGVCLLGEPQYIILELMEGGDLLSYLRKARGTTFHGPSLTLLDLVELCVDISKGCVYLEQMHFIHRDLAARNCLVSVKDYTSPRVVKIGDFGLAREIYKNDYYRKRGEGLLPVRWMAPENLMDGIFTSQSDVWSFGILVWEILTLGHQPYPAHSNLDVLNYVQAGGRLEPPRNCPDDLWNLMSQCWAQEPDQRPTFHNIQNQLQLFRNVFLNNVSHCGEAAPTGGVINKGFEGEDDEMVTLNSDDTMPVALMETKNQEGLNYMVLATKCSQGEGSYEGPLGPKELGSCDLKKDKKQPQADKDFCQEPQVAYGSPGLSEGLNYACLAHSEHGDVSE
T1 sequence (P04441 whole entry, further chain): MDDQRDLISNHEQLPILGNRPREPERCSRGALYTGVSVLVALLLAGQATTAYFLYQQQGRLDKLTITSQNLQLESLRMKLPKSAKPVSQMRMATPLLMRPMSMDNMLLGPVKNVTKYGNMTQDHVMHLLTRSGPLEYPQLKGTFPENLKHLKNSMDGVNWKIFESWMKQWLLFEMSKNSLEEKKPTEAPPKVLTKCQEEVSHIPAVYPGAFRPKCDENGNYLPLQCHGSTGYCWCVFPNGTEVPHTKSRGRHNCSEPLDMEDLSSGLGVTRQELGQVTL
Summary of the method: (§2)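 Cells seeded in growth medium with 0.5% serum and incubated overnight; compounds diluted in serum-free medium, added for 1 h, then medium aspirated. Lysates assayed for phospho-ROS1 (Tyr2274) by sandwich ELISA. IC50 from four-parameter concentration-response curve fit. Engineered lines made by retroviral transduction (pMSCV) with puromycin or hygromycin selection for 5 d.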

BaF3 [5] = assay: cells; details: Mus musculus, BaF3, 72 h
BaF3 [6] = assay: Antiproliferative activity against mouse BaF3 cells harboring CD74-ROS1 G2032R mutant assessed as reduction in cell viability incubated for 72 hrs by CellTiter-Glo assay; type: functional, cell-based; details: BaF3, 72 h; summary of the method: as §1
HCC78 [7] = assay: Antiproliferative activity against human HCC78 cells harboring SLC34A2-ROS1 fusion protein assessed as reduction in cell viability incubated for 72 hrs by CellTiter-Glo assay; type: functional, cell-based; details: HCC78, 72 h
Summary of the method: (§3)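 HCC78 NSCLC cells seeded in growth medium with 10% FBS, cultured overnight at 37 °C, then exposed to serial compound dilutions for 72 h at 37 °C. Relative cell number read by CellTiter-Glo luminescence; IC50 from four-parameter concentration-response curve fit.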

[8] = test system: Proto-oncogene tyrosine-protein kinase ROS (Homo sapiens), P08922 [L2026M]; assay: Inhibition of recombinant human ROS1 L2026M mutant in presence of ATP by microfluidic mobility shift assay; details: dose 0.001-1000 nM
Proto-oncogene tyrosine-protein kinase ROS (Homo sapiens), P08922 [L2026M], sequence (P08922 whole entry L2026M, the tested form may be a part, canonical isoform): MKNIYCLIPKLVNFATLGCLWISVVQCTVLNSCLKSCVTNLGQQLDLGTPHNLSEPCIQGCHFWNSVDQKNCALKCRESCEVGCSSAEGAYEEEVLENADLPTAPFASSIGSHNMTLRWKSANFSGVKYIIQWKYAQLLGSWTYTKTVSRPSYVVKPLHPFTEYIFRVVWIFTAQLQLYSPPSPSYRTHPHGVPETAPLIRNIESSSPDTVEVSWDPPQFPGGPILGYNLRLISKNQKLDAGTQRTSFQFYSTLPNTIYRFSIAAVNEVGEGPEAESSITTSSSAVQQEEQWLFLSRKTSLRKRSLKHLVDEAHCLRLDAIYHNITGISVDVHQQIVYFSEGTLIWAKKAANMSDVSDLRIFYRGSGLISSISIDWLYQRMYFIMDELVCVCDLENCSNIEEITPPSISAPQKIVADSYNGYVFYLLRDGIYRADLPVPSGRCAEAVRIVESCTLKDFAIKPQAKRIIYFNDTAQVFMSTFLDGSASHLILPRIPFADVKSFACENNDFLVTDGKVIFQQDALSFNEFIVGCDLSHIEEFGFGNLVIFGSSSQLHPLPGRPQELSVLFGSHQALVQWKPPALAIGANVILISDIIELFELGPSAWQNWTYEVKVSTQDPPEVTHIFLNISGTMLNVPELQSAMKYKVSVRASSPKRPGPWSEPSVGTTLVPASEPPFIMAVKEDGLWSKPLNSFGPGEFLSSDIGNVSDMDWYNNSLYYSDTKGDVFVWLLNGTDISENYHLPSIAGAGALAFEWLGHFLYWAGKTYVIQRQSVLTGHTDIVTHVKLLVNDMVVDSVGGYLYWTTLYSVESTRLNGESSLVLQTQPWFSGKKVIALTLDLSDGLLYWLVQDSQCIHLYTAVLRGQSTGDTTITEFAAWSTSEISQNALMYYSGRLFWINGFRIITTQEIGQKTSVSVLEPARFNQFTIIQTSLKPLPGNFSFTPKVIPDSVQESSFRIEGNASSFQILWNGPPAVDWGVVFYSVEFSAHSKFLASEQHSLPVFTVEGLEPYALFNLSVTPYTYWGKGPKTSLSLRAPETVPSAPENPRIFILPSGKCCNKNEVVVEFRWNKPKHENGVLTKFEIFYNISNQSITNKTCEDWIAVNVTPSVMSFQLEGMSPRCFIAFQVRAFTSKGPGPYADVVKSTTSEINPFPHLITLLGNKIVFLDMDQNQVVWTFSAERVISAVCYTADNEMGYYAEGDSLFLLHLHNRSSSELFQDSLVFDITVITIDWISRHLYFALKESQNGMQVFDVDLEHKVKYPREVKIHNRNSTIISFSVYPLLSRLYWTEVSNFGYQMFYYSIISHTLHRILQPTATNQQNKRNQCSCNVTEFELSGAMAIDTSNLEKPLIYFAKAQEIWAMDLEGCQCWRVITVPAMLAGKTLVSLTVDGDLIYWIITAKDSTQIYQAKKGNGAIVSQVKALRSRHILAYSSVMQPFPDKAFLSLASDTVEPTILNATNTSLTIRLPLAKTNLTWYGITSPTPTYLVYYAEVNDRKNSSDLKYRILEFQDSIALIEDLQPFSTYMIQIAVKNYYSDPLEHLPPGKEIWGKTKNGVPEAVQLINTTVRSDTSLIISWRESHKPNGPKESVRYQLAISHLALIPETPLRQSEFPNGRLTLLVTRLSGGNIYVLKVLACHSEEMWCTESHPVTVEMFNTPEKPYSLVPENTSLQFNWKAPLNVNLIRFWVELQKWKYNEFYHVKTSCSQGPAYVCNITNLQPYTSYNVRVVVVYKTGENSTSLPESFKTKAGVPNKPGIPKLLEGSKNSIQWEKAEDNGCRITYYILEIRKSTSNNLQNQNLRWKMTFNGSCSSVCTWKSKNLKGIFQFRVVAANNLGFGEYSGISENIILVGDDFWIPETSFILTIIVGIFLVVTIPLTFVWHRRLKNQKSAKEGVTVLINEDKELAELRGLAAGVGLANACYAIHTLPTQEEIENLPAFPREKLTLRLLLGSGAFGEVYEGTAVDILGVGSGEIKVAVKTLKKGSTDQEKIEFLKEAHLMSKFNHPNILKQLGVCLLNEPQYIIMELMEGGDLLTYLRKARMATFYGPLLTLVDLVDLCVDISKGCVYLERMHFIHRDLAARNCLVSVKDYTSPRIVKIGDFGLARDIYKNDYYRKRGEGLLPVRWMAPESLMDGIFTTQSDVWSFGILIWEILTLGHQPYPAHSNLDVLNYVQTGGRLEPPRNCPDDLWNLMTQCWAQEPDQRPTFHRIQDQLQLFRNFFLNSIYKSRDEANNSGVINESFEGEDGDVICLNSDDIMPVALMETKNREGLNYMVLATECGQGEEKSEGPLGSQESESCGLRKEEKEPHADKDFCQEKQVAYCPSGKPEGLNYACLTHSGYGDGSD

[9] = molecular target: T2, Golgi-associated PDZ and coiled-coil motif-containing protein/Proto-oncogene tyrosine-protein kinase ROS (Mus musculus, UniProt Q78DX7); assay: Inhibition of FIG-ROS1 long isoform fusion protein expressed in mouse NIH3T3 cells assessed as inhibition of phosphorylated ROS1 incubated for 1 hr by ELISA analysis; type: cell-based; summary of the method: as §2
T2 sequence (Q78DX7 whole entry, other chains not shown, the tested form may be a part, canonical isoform): as the sequence (Q78DX7 whole entry) above

HCC78 [10] = assay: Antiproliferative activity against human HCC78 cells assessed as reduction in cell viability incubated for 72 hrs by CellTiter-Glo assay; type: functional, cell-based; details: HCC78, 72 h; summary of the method: as §3
[11] = molecular target: T2, Golgi-associated PDZ and coiled-coil motif-containing protein/Proto-oncogene tyrosine-protein kinase ROS; assay: Inhibition of FIG-ROS1 short isoform fusion protein expressed in mouse NIH3T3 cells assessed as inhibition of phosphorylated ROS1 incubated for 1 hr by ELISA analysis; type: cell-based; summary of the method: as §2
[12] = molecular target: T1, H-2 class II histocompatibility antigen gamma chain/Proto-oncogene tyrosine-protein kinase ROS; assay: Inhibition of CD74-ROS1 expressed in mouse NIH3T3 cells assessed as inhibition of phosphorylated ROS1 incubated for 1 hr by ELISA analysis; type: cell-based; summary of the method: as §2
[13] = molecular target: T3, Proto-oncogene tyrosine-protein kinase ROS (Homo sapiens, UniProt P08922); assay: Inhibition of recombinant human ROS1 in presence of ATP by microfluidic mobility shift assay; details: dose 0.001-1000 nM
T3 sequence (P08922 whole entry): as the sequence (P08922 whole entry L2026M, the tested form may be a part, canonical isoform) above, with M2026L counted along it

[14] = test system: Proto-oncogene tyrosine-protein kinase ROS (Homo sapiens), P08922 [G2032R]; assay: Inhibition of recombinant human ROS1 G2032R mutant in presence of ATP by microfluidic mobility shift assay; details: dose 0.001-1000 nM
Proto-oncogene tyrosine-protein kinase ROS (Homo sapiens), P08922 [G2032R], sequence (P08922 whole entry G2032R): as the sequence (P08922 whole entry L2026M, the tested form may be a part, canonical isoform) above, with M2026L, G2032R counted along it

[15] = molecular target: Proto-oncogene tyrosine-protein kinase ROS (Homo sapiens, UniProt P08922, L2026M); assay: Binding affinity to recombinant human ROS1 L2026M mutant assessed as inhibition constant in presence of ATP by microfluidic mobility shift assay
SLC34A2-ROS1 = SLC34A2-ROS1 (Homo sapiens, UniProt P08922); assay: Inhibition of SLC34A2-ROS1 fusion protein expressed in human HCC78 cells assessed as inhibition of phosphorylated ROS1 incubated for 1 hr by ELISA analysis; type: cell-based
[16] = molecular target: T3, Proto-oncogene tyrosine-protein kinase ROS; assay: Binding affinity to recombinant human ROS1 assessed as inhibition constant in presence of ATP by microfluidic mobility shift assay
[17] = test system: Proto-oncogene tyrosine-protein kinase ROS (Homo sapiens), P08922 [G2032R]; assay: Binding affinity to recombinant human ROS1 G2032R mutant assessed as inhibition constant in presence of ATP by microfluidic mobility shift assay

Structure (SMILES) | pIC50 [1] | pIC50 (BaF3 [2]) | pIC50 [3] | pIC50 [4] | pIC50 (BaF3 [5]) | pIC50 (BaF3 [6]) | pIC50 (HCC78 [7]) | inhibition [8] | pIC50 [9] | pIC50 (HCC78 [10]) | pIC50 [11] | pIC50 [12] | inhibition [13] | inhibition [14] | pKi [15] | pIC50 (SLC34A2-ROS1) | pKi [16] | Kis [17] [nM]
COc1cc2nccc(Oc3ccc(NC(=O)C4(C(=O)Nc5ccc(F)cc5)CC4)cc3)c2cc1OC [CABOZANTINIB] | 8.85 | 8.96 | 8.19 | 8.82 | 8.64 | 8.89 | – | – | – | – | – | – | – | – | – | – | – | –
Cc1cc(Nc2ncc(Cl)c(Nc3ccccc3S(=O)(=O)C(C)C)n2)c(OC(C)C)cc1C1CCNCC1 [CERITINIB] | 7.15 | 7.22 | < 5.70 | 7.15 | 7.36 | < 5.70 | 6.30 | Dose-Dependent Effect | 6.52 | 6.65 | 6.31 | 6.47 | Dose-Dependent Effect | Dose-Dependent Effect | – | – | – | –
CCc1cc2c(cc1N1CCC(N3CCOCC3)CC1)C(C)(C)c1[nH]c3cc(C#N)ccc3c1C2=O [ALECTINIB] | < 5.00 | < 5.70 | < 5.00 | < 5.00 | < 5.70 | < 5.70 | < 5.00 | Dose-Dependent Effect | < 5.30 | < 6.00 | < 5.30 | < 5.30 | Dose-Dependent Effect | inactive | 5.70 | < 6.00 | 5.62 | > 3000

Other lines, results leading:

pIC50 [1] | pIC50 (BaF3 [2]) | pIC50 [3] | pIC50 [4] | pIC50 (BaF3 [5]) | pIC50 (BaF3 [6]) | pIC50 (HCC78 [7]) | inhibition [8] | pIC50 [9] | pIC50 (HCC78 [10]) | pIC50 [11] | pIC50 [12] | inhibition [13] | inhibition [14] | pKi [15] | pIC50 (SLC34A2-ROS1) | pKi [16] | Kis [17] [nM] | Structure (SMILES)
– | 8.07 | 7.06 | 8.42 | 7.96 | 7.16 | 7.72 | Dose-Dependent Effect | 8.25 | 7.68 | 8.21 | 8.26 | Dose-Dependent Effect | Dose-Dependent Effect | – | – | – | – | COc1cc2c(Oc3ccc(NC(=O)C4(C(=O)Nc5ccc(F)cc5)CC4)cc3F)ccnc2cc1OCCCN1CCOCC1 [FORETINIB]
– | 6.59 | < 5.30 | 8.41 | 7.74 | < 5.70 | 7.68 | Dose-Dependent Effect | 7.39 | 7.33 | 7.22 | 7.96 | Dose-Dependent Effect | Dose-Dependent Effect | – | – | – | – | C[C@@H](Oc1cc(-c2cnn(C3CCNCC3)c2)cnc1N)c1c(Cl)ccc(F)c1Cl [CRIZOTINIB]
